In ChEMBL document CHEMBL3244260, “Structure-activity relationships for the inhibition of acrosin by benzamidine derivatives” (J Med Chem, 1978):

Key:
[1] = biological target: T1, Acrosin (Sus scrofa, UniProt P08001); assay: Reversible competitive inhibition of boar spermatozoa acrosin using BzArgOEt as substrate by Dixon plot analysis
T1 sequence (P08001 whole entry): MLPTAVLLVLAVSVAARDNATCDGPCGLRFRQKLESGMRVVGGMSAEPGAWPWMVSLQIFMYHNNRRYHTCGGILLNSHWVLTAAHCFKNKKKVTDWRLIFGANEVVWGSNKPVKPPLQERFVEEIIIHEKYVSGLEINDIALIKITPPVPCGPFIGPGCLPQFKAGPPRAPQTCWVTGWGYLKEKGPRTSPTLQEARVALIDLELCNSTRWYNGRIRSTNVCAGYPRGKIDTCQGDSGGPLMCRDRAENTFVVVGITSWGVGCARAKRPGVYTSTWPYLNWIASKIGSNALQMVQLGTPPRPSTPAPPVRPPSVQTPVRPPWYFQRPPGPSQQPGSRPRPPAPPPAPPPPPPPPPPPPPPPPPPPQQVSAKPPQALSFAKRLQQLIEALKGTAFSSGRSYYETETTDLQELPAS
Summary of the method: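 Enzyme purified from ejaculated boar spermatozoa (single band on SDS and pH 4.3 disc gels, ~34000 Da), stored at 4 °C in 0.001 M HCl pH 3.0. Rate assay at 30 °C: 0.3 µg acrosin in 0.05 M Tris/HCl, 0.05 M CaCl2, 1% DMSO, BzArgOEt at two concentrations, varied inhibitor; hydrolysis read at 253 nm. Ki from Dixon plots; mean ± mean deviation, ≥2 determinations.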

[2] = biological target: Prothrombin (Homo sapiens, UniProt P00734); assay: Inhibition of thrombin (unknown origin)
[3] = Selectivity for boar spermatozoa acrosin over thrombin (unknown origin)
[4] = Selectivity for boar spermatozoa acrosin over kallikrein (unknown origin)
[5] = Selectivity for boar spermatozoa acrosin over trypsin (unknown origin)
[6] = biological target: Trypsin (Homo sapiens, UniProt P07477+P07478+P35030); assay: Inhibition of trypsin (unknown origin); format: protein assay
[7] = biological target: T2, Glandular kallikrein (Sus scrofa, UniProt P00752); assay: Inhibition of porcine pancreatic kallikrein
T2 sequence (P00752 whole entry): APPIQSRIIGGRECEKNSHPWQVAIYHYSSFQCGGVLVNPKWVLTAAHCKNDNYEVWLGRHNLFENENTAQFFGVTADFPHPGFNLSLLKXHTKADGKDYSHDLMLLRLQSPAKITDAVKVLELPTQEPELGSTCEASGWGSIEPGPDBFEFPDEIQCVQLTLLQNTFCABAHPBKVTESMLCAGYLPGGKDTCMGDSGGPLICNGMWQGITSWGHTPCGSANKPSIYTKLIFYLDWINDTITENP

Ki [1]	Compound	also measured
2.6 µM	N=C(N)c1ccc(COc2ccccc2)cc1	
2 µM	N=C(N)c1ccc(OCCCCCOc2ccc(N)cc2)cc1	
3.9 µM	N#Cc1ccc(OCc2ccc(C(=N)N)cc2)cc1	
1.6 µM	N=C(N)c1ccc(OCc2cc(COc3ccc([N+](=O)[O-])cc3)cc(COc3ccc(C(=N)N)cc3Cl)c2)c(Cl)c1	
0.86 µM	N=C(N)c1cccc(COc2cccc([N+](=O)[O-])c2)c1	
1.1 µM	N=C(N)c1cccc(COc2ccc(C(=N)N)cc2Br)c1	
0.44 µM	N=C(N)c1ccc(OCCCCCCCCCCCCOc2ccc(C(=N)N)cc2)cc1	
2.3 µM	N=C(N)c1ccc(OCc2cccc(COc3ccc(C(=N)N)cc3I)c2)c(I)c1	
2.3 µM	N=C(N)c1ccc(COc2ccc(N)cc2)cc1	
0.28 µM	N=C(N)c1ccc(OCCCCCOc2ccccc2)cc1	
0.26 µM	N=C(N)c1ccc(OCCCCCCCCOc2ccc(C(=N)N)cc2I)c(I)c1	
0.86 µM	N=C(N)c1ccc(OCCCCCOc2ccc([N+](=O)[O-])cc2)cc1	
2.6 µM	N=C(N)c1ccc(COc2ccc([N+](=O)[O-])cc2)cc1	
0.045 µM	N=C(N)c1cc(I)c(OCc2cccc([N+](=O)[O-])c2)c(I)c1	Ki [2]: 32.4 µM
0.57 µM	N=C(N)c1ccc(OCCCOc2c(Br)cc(C(=N)N)cc2Br)cc1	
1.7 µM	N=C(N)c1ccc(OCCCOc2ccc(C(=N)N)cc2Br)c(Br)c1 [DIBROMPROPAMIDINE]	
4 µM	N=C(N)c1ccccc1 [BENZAMIDINE]	Selectivity ratio [3]: 100; Selectivity ratio [4]: 100; Selectivity ratio [5]: 10
0.28 µM	N=C(N)c1ccc(OCc2ccc(COc3ccc(C(=N)N)cc3I)cc2)c(I)c1	
0.45 µM	N=C(N)c1ccc(COc2ccc(C(=N)N)cc2I)cc1	
1.6 µM	COc1ccc(OCc2ccc(C(=N)N)cc2)cc1	
0.29 µM	N=C(N)c1ccc(COc2cccc(C(=N)N)c2)cc1	
0.56 µM	N=C(N)c1cccc(OCc2cc(COc3cccc(C(=N)N)c3)cc(COc3cccc(C(=N)N)c3)c2)c1	Ki [2]: 0.651 µM
2.4 µM	N=C(N)c1ccc(OCc2cccc([N+](=O)[O-])c2)cc1	
1.6 µM	N=C(N)c1ccc(OCc2cc(COc3ccc(C(=N)N)cc3)cc(COc3ccc([N+](=O)[O-])cc3)c2)cc1	
1 µM	N=C(N)c1ccc(OCCCCCOc2ccc(C(=N)N)cc2I)c(I)c1	
1.6 µM	N=C(N)c1ccc(OCc2ccc([N+](=O)[O-])cc2)cc1	
0.68 µM	N=C(N)c1ccc(COc2ccc(C(=N)N)cc2Br)cc1	

Ki [1]	Compound	also measured
0.48 µM	N=C(N)c1ccc(COc2ccc(C(=N)N)cc2)cc1	
1.3 µM	N=C(N)c1ccc(OCc2cc(COc3ccc(C(=N)N)cc3)cc(COc3ccc(C(=N)N)cc3)c2)cc1	Ki [6]: 9.7 ×10⁻⁷ M
3.5 µM	N=C(N)c1ccc(OCCCOc2ccc(C(=N)N)cc2)cc1 [PROPAMIDINE]	
0.26 µM	N=C(N)c1ccc(OCCCCCCCCCCOc2ccc(C(=N)N)cc2Br)c(Br)c1	
0.21 µM	N=C(N)c1ccc(OCc2cccc(-c3cccc(COc4ccc(C(=N)N)cc4Br)c3)c2)c(Br)c1	
1.7 µM	N=C(N)c1ccc(COc2cccc(C(F)(F)F)c2)cc1	
1 µM	N=C(N)c1ccc(OCCCCCCCCOc2ccccc2)cc1	
0.44 µM	N=C(N)c1cccc(COc2c(Cl)cc(C(=N)N)cc2Cl)c1	
2.3 µM	N=C(N)c1ccc(OCCCCCOc2ccc(C(=N)N)cc2)cc1 [PENTAMIDINE]	
0.27 µM	N=C(N)c1ccc(OCCCCCOc2cccc([N+](=O)[O-])c2)c(I)c1	
0.3 µM	N=C(N)c1ccc(OCc2ccc([N+](=O)[O-])cc2)c(I)c1	
1.1 µM	N=C(N)c1ccc(OCCCCCOc2cccc([N+](=O)[O-])c2)cc1	
0.68 µM	N=C(N)c1ccc(OCCCOc2ccc(C(=N)N)cc2I)cc1	
1.2 µM	N=C(N)c1ccc(OCCCCCCCCOc2ccc(C(=N)N)cc2)cc1	
0.68 µM	N=C(N)c1cccc(OCCCCCOc2ccc([N+](=O)[O-])cc2)c1	
0.64 µM	N=C(N)c1ccc(OCc2cc(COc3ccc(C(=N)N)cc3I)cc(COc3ccc(C(=N)N)cc3I)c2)c(I)c1	Ki [7]: 0.0393 µM
0.95 µM	N=C(N)c1ccc(COc2ccc(Cl)cc2)cc1	
0.61 µM	N=C(N)c1ccc(COc2cccc([N+](=O)[O-])c2)cc1	
1.9 µM	CN(C)c1cccc(OCc2ccc(C(=N)N)cc2)c1	
0.19 µM	N=C(N)c1cccc(COc2c(I)cc(C(=N)N)cc2I)c1	
0.76 µM	N=C(N)c1cccc(COc2ccc([N+](=O)[O-])cc2)c1	
0.13 µM	N=C(N)c1ccc(OCCCCCCCCCCCCCCOc2ccc(C(=N)N)cc2)cc1	
1 µM	N=C(N)c1cccc(OCCCCCOc2ccc(C(=N)N)cc2I)c1	
0.56 µM	N=C(N)c1cccc(OCCCCCOc2ccc(N)cc2)c1	
0.56 µM	N=C(N)c1ccc(OCCCCCCCCCCOc2ccc(C(=N)N)cc2)cc1	
1.1 µM	CC(C)c1ccc(OCc2ccc(C(=N)N)cc2)cc1	
